Results reported in ChEMBL document CHEMBL1132278, “Discovery of novel antitumor sulfonamides targeting G1 phase of the cell cycle” (J Med Chem, 1999).
≈ marks a conversion by molar mass, not a printed value.

What was measured:
Type in all cases: functional, cell-based
KB = assay: Antiproliferative activity against KB human nasopharynx carcinoma in vitro
How it was run: (§1)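 RPMI1640 with 10% FBS; seeded at 2.5×10³ cells/well for KB and colon 38, 1.25×10³ cells/well for P388; preincubated 24 h at 37 °C, 5% CO2. DMSO stocks were diluted 3-fold serially in medium, with 200 μg/mL the top dilution. Exposure was continuous for 3 days, then MTT for 1–2 h. Formazan was read in DMSO at 540/660 nm, and IC50 was taken by least squares.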

P388 = assay: Antiproliferative activity against P388 murine leukemia in vitro; conditions: Mus musculus; how it was run: as §1
MC-38 = assay: In vitro antiproliferative activity against colon 38 murine adenocarcinoma; conditions: Mus musculus; how it was run: as §1

Row | IC50 (KB) [µg/mL] | IC50 (P388) [µg/mL] | Structure (SMILES) | IC50 (MC-38) [µg/mL]
1 | 15 (≈ 37.5 µM) | 0.9 (≈ 2.25 µM) | CNS(=O)(=O)c1ccc(S(=O)(=O)Nc2cccc3c(Cl)c[nH]c23)cc1 | 0.24 (≈ 0.6 µM)
2 | 12 (≈ 30 µM) | 1.6 (≈ 4 µM) | CS(=O)(=O)Nc1ccc(S(=O)(=O)Nc2cccc3c(Cl)c[nH]c23)cc1 | 0.26 (≈ 0.65 µM)
3 | 18 (≈ 45 µM) | 18 (≈ 45 µM) | CS(=O)(=O)Nc1ccccc1S(=O)(=O)Nc1cccc2c(Cl)c[nH]c12 | 45 (≈ 113 µM)
4 | – | 0.32 (≈ 0.862 µM) | COc1ccc(S(=O)(=O)Nc2cccnc2Nc2ccc(O)cc2)cc1 [ABT-751] | –
5 | 15 (≈ 38.4 µM) | 3.5 (≈ 8.96 µM) | CS(=O)(=O)Nc1ccc(S(=O)(=O)Nc2cccc3c(C#N)c[nH]c23)cc1 | 1.2 (≈ 3.07 µM)
6 | 8.2 (≈ 25.4 µM) | 0.2 (≈ 0.62 µM) | N#Cc1cccc(S(=O)(=O)Nc2cccc3c(C#N)c[nH]c23)c1 | 0.09 (≈ 0.279 µM)
7 | 2.2 (≈ 7.68 µM) | 4.3 (≈ 15 µM) | Cc1ccc(S(=O)(=O)Nc2cccc3cc[nH]c23)cc1 | 2.4 (≈ 8.38 µM)
8 | 0.55 (≈ 1.63 µM) | 0.76 (≈ 2.26 µM) | COc1ccc(S(=O)(=O)Nc2cccc3c(Cl)c[nH]c23)cc1 | 0.2 (≈ 0.594 µM)
9 | 8.5 (≈ 28.6 µM) | 4.2 (≈ 14.1 µM) | N#Cc1ccc(S(=O)(=O)Nc2cccc3cc[nH]c23)cc1 | 1.8 (≈ 6.05 µM)
10 | > 100 | > 100 | N#Cc1c[nH]c2c(NS(=O)(=O)c3ccc(C(=O)O)cc3)cccc12 | > 100
11 | 26 (≈ 65 µM) | 4.8 (≈ 12 µM) | CS(=O)(=O)Nc1cccc(S(=O)(=O)Nc2cccc3c(Cl)c[nH]c23)c1 | 1.5 (≈ 3.75 µM)
12 | 4.4 (≈ 11.4 µM) | 0.45 (≈ 1.17 µM) | NS(=O)(=O)c1ccc(S(=O)(=O)Nc2cccc3c(Cl)c[nH]c23)cc1 [INDISULAM] | 0.1 (≈ 0.259 µM)
13 | 4.4 (≈ 14.1 µM) | 0.72 (≈ 2.31 µM) | N#Cc1c[nH]c2c(NS(=O)(=O)c3ccc(N)cc3)cccc12 | 0.28 (≈ 0.896 µM)
14 | 61 (≈ 189 µM) | 14 (≈ 43.4 µM) | N#Cc1ccccc1S(=O)(=O)Nc1cccc2c(C#N)c[nH]c12 | 2.8 (≈ 8.69 µM)
15 | 21 (≈ 60 µM) | 0.87 (≈ 2.49 µM) | NC(=O)c1ccc(S(=O)(=O)Nc2cccc3c(Cl)c[nH]c23)cc1 | 0.19 (≈ 0.543 µM)
16 | 13 (≈ 32.5 µM) | 0.15 (≈ 0.375 µM) | NS(=O)(=O)Cc1ccc(S(=O)(=O)Nc2cccc3c(Cl)c[nH]c23)cc1 | 0.12 (≈ 0.3 µM)
17 | 36 (≈ 125 µM) | 14 (≈ 48.7 µM) | Nc1ccc(S(=O)(=O)Nc2cccc3cc[nH]c23)cc1 | 6.1 (≈ 21.2 µM)
18 | 1.4 (≈ 4.28 µM) | 0.17 (≈ 0.519 µM) | COc1ccc(S(=O)(=O)Nc2cccc3c(C#N)c[nH]c23)cc1 | 0.17 (≈ 0.519 µM)
19 | 33 (≈ 102 µM) | 0.53 (≈ 1.64 µM) | N#Cc1ccc(S(=O)(=O)Nc2cccc3c(C#N)c[nH]c23)cc1 | 0.12 (≈ 0.372 µM)
20 | 0.67 (≈ 2.22 µM) | 1.1 (≈ 3.64 µM) | COc1ccc(S(=O)(=O)Nc2cccc3cc[nH]c23)cc1 | 1.5 (≈ 4.96 µM)
21 | 11 (≈ 33.2 µM) | 1.4 (≈ 4.22 µM) | N#Cc1ccc(S(=O)(=O)Nc2cccc3c(Cl)c[nH]c23)cc1 | 0.13 (≈ 0.392 µM)
22 | 6 (≈ 19.6 µM) | 6 (≈ 19.6 µM) | O=S(=O)(Nc1cccc2cc[nH]c12)c1ccc(Cl)cc1 | 7 (≈ 22.8 µM)
23 | > 100 | > 100 | O=C(O)c1ccc(S(=O)(=O)Nc2cccc3c(Cl)c[nH]c23)cc1 | > 100
24 | 15 (≈ 44.1 µM) | 2.5 (≈ 7.35 µM) | N#Cc1c[nH]c2c(NS(=O)(=O)c3ccc(C(N)=O)cc3)cccc12 | 0.68 (≈ 2 µM)
25 | 10 (≈ 31.1 µM) | 0.81 (≈ 2.52 µM) | Nc1ccc(S(=O)(=O)Nc2cccc3c(Cl)c[nH]c23)cc1 | 0.23 (≈ 0.715 µM)
